Assay outcomes as filed in PubChem BioAssay.
Hits are enriched below; roughly 3.8% of the tested compounds scored in any of these assays.
KCNQ1 inh: human KCNQ1 channel inhibition. CHO-K1 KCNQ1, FluxOR thallium flux fluorescence; active compounds read high. B-score at 10 µM. hit rate 1.3% among 310,000. AID 2642;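 active = compounds whose thallium flux B-score, printed positive for inhibition, exceeds three library SD while starting fluorescence stays within three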;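 note: channel opened by potassium depolarization with thallium stimulus after 20 min compound exposure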
hERG protect: shields human hERG channel from block by proarrhythmic agents; activation (rescue from dofetilide block), less the hit threshold, % at 10 µM; CHO-hERG, FluxOR thallium flux, dofetilide IC70 present; hit rate 0.51% among 310,000; Q12809;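 active = activation above the mean of controls blocked by dofetilide plus 5 SD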;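 note: thallium influx through hERG after potassium depolarization seen as dye fluorescence rise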
Kir21 inh: inhibitors of mouse Kir2.1 inward-rectifier potassium channel; HEK293-Kir2.1, FluxOR thallium flux fluorescence; active compounds read low; B-score at 10 µM; hit rate 0.85% among 310,000;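 active = fluorescence ratio B-score at or below minus 3 SD of library scores, with starting-brightness B-score within 2 SD, cut at about -4.2 in these data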;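 note: channel flux triggered by added potassium and thallium sulfate stimulus; B-score of peak minus minimum fluorescence over baseline after thallium stimulus; more negative B-score means stronger Kir2.1 block with less thallium influx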
KCNK3 inh: human KCNK3 channel inhibition, primary screen; O14649; CHO-KCNK3 thallium flux, FluxOR fluorescence; active compounds read low; B-score at 10 µM; hit rate 0.84% among 340,000;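 active = B-score under library mean minus 4 SD, starting fluorescence ratio at most library mean plus 5 SD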;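 note: more negative B-score means stronger inhibition of thallium flux through KCNK3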
KCNQ1 act: potentiates or activates the human KCNQ1 potassium channel; AID 2648; hit rate 0.35% among 310,000; CHO-K1 KCNQ1, thallium flux FluxOR fluorescence; active compounds read high; B-score at 10 µM; P51787;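 active = fluorescence ratio B-score, a plate-corrected score, at least three library SD, with initial intensity B-score within 5 SD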
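System: Stable KCNQ1 CHO-K1 line | Incubation: 90 min dye loading and 20 min compound exposure, both at room temperature | Measure: Ratio B score | Medium: Assay buffer for compound exposure, DMSO matched across wells | Compound dosing: Single-concentration screen | Probe or stimulus: K+/Tl+ depolarizing stimulus | Measured by: Kinetic FluxOR fluorescence, 10 s baseline plus 110 s post-stimulus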
KCNK9 block: human KCNK9 channel inhibition; Q9NPC2; HEK293 KCNK9, FluxOR thallium flux fluorescence; active compounds read low; B-score at 10 µM; hit rate 1.2% among 310,000; AID 488922;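 active = ratio B-score over 3 SD below the library mean, with starting fluorescence within 5 SD of its mean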;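 note: negative B-score means less thallium flux so channel inhibition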
* hit, by the source's call; i = inactive; . = not tested or not shown.

SMILES	KCNQ1 inh	hERG protect	Kir21 inh	KCNK3 inh	KCNQ1 act	KCNK9 block
CCCCOc1cccc(C(=O)Nc2ccc(S(=O)(=O)Nc3cc(C)on3)cc2)c1	i	-8	0.59	i	i	i
Cn1c(CO)cnc1SCc1ccc(Cl)cc1	i	-4	-1.4	i	i	i
O=C(O)CC1(CC(=O)NCc2ccc(C(F)(F)F)cc2)CCCCC1	i	-9	-0.45	i	i	i
Cc1ccc2nc3c(cc(C(=O)NCc4ccco4)c(=N)n3C3CCCC3)c(=O)n2c1	8*	-26	-2.1	i	i	i
CN(C)c1ccc(/C=N\NC(=O)c2cccc3cc[nH]c23)cc1	i	-6	0.05	i	i	i
Cn1cccc1C(=O)NC(=O)COC(=O)c1ccccc1O	i	5.3*	0.05	i	i	i
N#CC1C=Cc2ccccc2N1C(=O)c1ccccc1 (configuration not stated)	i	-4	-0.95	i	i	-7.3*
CCCN(CCC)C(=O)Cc1coc2ccc3ccccc3c12	i	-4	-4.5*	i	i	i
O=C(N/N=C/c1ccc(Cl)cc1Cl)C(=O)NC1CC1	i	-6	-0.52	i	i	i
Cc1ccc(C(=O)n2nc(-c3ccccc3)nc2NCc2ccco2)cc1	i	-8	-0.03	i	i	i
Cc1cc(C)n(-c2nc3ccccc3nc2Nc2ccc3c(c2)OCO3)n1	i	-14	-1.8	i	i	-7.3*
Cn1c(=O)c2c(SCC(=O)NCC3CCCO3)nc(-c3ccccc3Cl)nc2n(C)c1=O (configuration not stated)	i	-6	-0.03	i	i	i
CCc1ccc(/C=C(\Cl)c2nc3cc(Cl)ccc3c(=O)[nH]2)cc1	i	-7	0.04	i	i	i
CCOCCCNC(=O)CN1CCN(Cc2ccc(Cl)cc2)C1=O	i	-9	-0.34	i	i	i
O=S(=O)(NC1CCCCC1Nc1ccc(Cl)cc1)c1ccccc1 (configuration not stated)	i	-10	0.18	i	i	i
COc1ccc(Nc2nc3ccccc3nc2-n2nc(C)cc2C)cc1	i	-8	-0.04	i	i	-7.2*
O=C(CNC(=O)c1ccco1)NCC(=O)OCc1ccc(Cl)cc1Cl	i	-6	0.54	i	i	i
COc1ccc(C(CC(=O)c2ccccc2)CC(=O)c2ccccc2)cc1	i	-3	0.01	i	i	-7.1*
CN(C)c1ccc2nc3ccc(=[N+](C)C)cc-3sc2c1	i	-2	0.18	i	i	i
O=C(CCOc1ccccc1)Nc1ccc(S(=O)(=O)Nc2ncccn2)cc1	.	.	.	i	.	.
Cc1ccc(S(=O)(=O)NC(CC(C)C)C(=O)Oc2ccc3c4c(c(=O)oc3c2)CCC4)cc1 (configuration not stated)	6*	-7	-0.15	i	i	i
CCCC(=O)Nc1ccc(Cl)c(NC(=O)C(C)(C)C)c1	i	-5	-0.1	i	i	i
OCCN1CCN(Cc2cccc(Oc3ccc(Cl)cc3)c2)CC1	i	-16	-5.2*	i	i	i
COc1cc(C(C(=O)Nc2c(C)cccc2C)N(C)C(=O)c2ccc(-n3cnnn3)cc2)ccc1O (configuration not stated)	i	-10	-0.07	i	i	i
O=C(Nc1ccc(N2CCOCC2)nc1)c1ccc(C(F)(F)F)cc1	i	-3	-0.96	i	i	i
SMILES	KCNQ1 inh	hERG protect	Kir21 inh	KCNK3 inh	KCNQ1 act	KCNK9 block
CCc1ccc(-n2c(=O)c3c(C)c(C)sc3n(CC(=O)NCC3CCCO3)c2=O)cc1 (configuration not stated)	i	-8	-0.41	i	i	i
CC(C)(C)C(=O)N1CCCC1C(=O)O (configuration not stated)	i	4.9*	1.1	i	i	i
CC(C)Cn1c(SCC(=O)N2CCCc3ccccc32)nc2ccccc2c1=O	6*	-10	-0.05	.	i	i
Cc1[nH]c(-c2ccccn2)nc(=S)c1Cl	i	52*	2.6	i	41*	i
COC(=O)Cn1ccc2cc(S(=O)(=O)N3CCCCC3)ccc21	i	-4	0.01	i	i	i
CN(C)c1ccc(/C=C/c2nc3ccccc3c(=O)n2CCO)cc1	6*	-18	-2.2	i	i	i
Cc1ccc(S(=O)(=O)N2CCOC2CNC(=O)C(=O)NCc2ccc(Cl)cc2)cc1 (configuration not stated)	i	-6	2.6	i	i	i
COC(=O)c1sccc1NC(=O)c1c(Cl)cccc1Cl	i	4.7*	0.02	i	i	i
CCC(CC)C(=O)OCC(=O)Nc1cccc(S(=O)(=O)N(C)c2ccccc2)c1	i	-10	-0.42	i	i	-7.2*
O=C(O)/C=C/c1ccc(S(=O)(=O)Nc2ccc(C(=O)NCC(=O)O)cc2)cc1	i	-8	-0.66	i	i	i
COc1ccc(OCC(O)CN2CCc3ccccc3C2)cc1 (configuration not stated)	i	-2	2.3	i	i	i
CCOc1ccc(CN2CCN(Cc3cc4ccccc4[nH]3)CC2CCO)cc1 (configuration not stated)	i	-7	-0.04	i	i	i
C/C(=C/CCC(C)[C@H]1CC[C@@]2(C)C3=C(CC[C@]12C)[C@@]1(C)CCC(=O)C(C)(C)[C@@H]1CC3)C(=O)O (some centres not stated)	i	39*	0.21	i	26*	i
O=C(O)C1C(=O)NCC1c1ccccc1 (configuration not stated)	i	-8	-0.31	i	i	i
CC(C)Cn1c(-c2ccccc2)nc2ccccc2c1=O	i	-10	-3.5	i	i	i
CCNc1nc(C#N)nc2c1ncn2-c1cc(F)cc(F)c1	.	.	.	i	.	.
Cc1ccc(Oc2ccccc2/C=C2\SC(=O)N(C)C2=O)cc1	6*	-14	-0.59	i	i	i
O=C(NNC(=S)Nc1ccc(F)c(Cl)c1)c1ccccc1Br	i	-14	0.64	i	i	i
CC1(C)Cc2c(sc3c2c(=N)n(Cc2ccco2)c(=O)n3Cc2ccc(Cl)cc2)CO1	8*	-9	-0.01	i	i	i
CCN(CC)c1nc2ccccc2nc1-n1nc(C)cc1C	i	-9	-4.3*	i	i	i
